Screening data: PubChem, several laboratories
Autophagy mod: autophagy modulators in MEF cells, primary screen, imaging, high-content, MEF GFP-LC3; MEF GFP-LC3 puncta imaging; test concentration mostly 10 µM; calls only at 10 µM (by protocol); hit rate 0.98% among 190,000;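 active means percentage of spot-positive cells more than 3 SD above its plate mean, without a fluorescence outlier flag or 80% toxicity; inconclusive means no clear call, values can overlap the other calls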;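 further: spot-positive cell cutoff set from DMSO-treated cells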
Cl transport mod: KCC2 cotransporter modulators, thallium flux, primary screen, cell-based, HEK293 KCC2, FluoZin-2 fluorescence, MLSMR. AID 1456, 2008. Solute carrier family 12 member 5 (Homo sapiens), Q9H2X9. hit rate 2.2% among 190,000. B-score of Tl+ flux slope (higher = more flux/activation; lower = inhibition) at 10 µM. KCC2 cells, thallium flux FluoZin-2 fluorescence;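 active means thallium flux slope and its plate-corrected score both differing from the plate sample mean at a set confidence after two filtering rounds, in either direction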;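 further: slope of fluorescence scaled to starting intensity during 10 to 20 s after thallium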
WT yeast gro inh: growth inhibition of WT strain, primary screen, mitochondrial fusion inhibitor project, WT and mutant strains, chemical genetic | mitochondrial fusion phenotypic screen | inhibition, % at 10 µM | hit rate 2.1% among 190,000 | AID 1362, 2008; in the data active means inhibition above about 58%; tested in S. cerevisiae
SKKanGAS inh: S. pyogenes SKKanGAS growth inhibitors in kanamycin, primary screen, streptokinase expression inhibitor project, SKKanGAS strain, BacTiter-Glo luminescence; hit rate 1.3% among 300,000; inhibition, % at 7.5 µM; AID 1662, 2009; 6 h;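 active means mean replicate score, as percent of positive control median, at least 50; inconclusive means mean below 50 but one replicate at or above 50; inactive means mean and every replicate below 50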;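 further: strain carries kanamycin resistance gene driven by streptokinase promoter and grows in 40 µg/ml kanamycin; loss of luminescence reflects streptokinase promoter inhibition or plain growth inhibition; 0% = median of DMSO wells and 100% = positive control at its reference dose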
Rad51 HR inh: human RAD51 strand exchange inhibitors, primary screen, biochemical, fluorescence; DNA repair protein RAD51 homolog 1 (Homo sapiens), Q06609; hRad51 DNA strand exchange, fluorescence dequenching; inhibition, % at 10 µM; hit rate 0.085% among 200,000; AID 1385, 2008;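 active means inhibition above 40% at the single screening dose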;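 further: 0% = DMSO control wells and 100% = blanks with heterologous ssDNA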
Target sequence (Q06609 whole entry, looked up): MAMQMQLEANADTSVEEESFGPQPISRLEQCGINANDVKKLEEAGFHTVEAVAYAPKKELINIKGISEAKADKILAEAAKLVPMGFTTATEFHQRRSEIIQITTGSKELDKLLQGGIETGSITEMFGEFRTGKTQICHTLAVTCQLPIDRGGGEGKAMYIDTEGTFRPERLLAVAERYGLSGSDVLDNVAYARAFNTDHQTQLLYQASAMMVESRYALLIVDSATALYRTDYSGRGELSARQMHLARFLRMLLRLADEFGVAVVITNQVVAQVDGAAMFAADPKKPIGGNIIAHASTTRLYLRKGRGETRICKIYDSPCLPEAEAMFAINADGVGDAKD
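Assay system: Human Rad51 nucleoprotein filaments preassembled on unlabelled ssDNA | Reagent: Donor/quencher-labelled 47-bp dsDNA substrate | Doses: One concentration, 10 µM final | Times: 37 °C 15-min filament assembly, 30-min compound preincubation, 15-min exchange | Technique: Fluorescein emission 520 nm, excitation 485 nm | Benchmarks: Plate control and blank wells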
Insulin prom up: insulin promoter activators in MIN6 cells, imaging, high-content screening, mouse beta cells. z-score at 5 µM. AID 1625, 2009. hit rate 0.3% among 190,000. MIN6 insulin promoter-GFP reporter; stronger effect = higher value;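 active means z-score above 3 at 5 µM with at least 500 cells counted in the well; inconclusive means wells under 500 cells, flagged as cytotoxic or low count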
KCC2 sec1: KCC2 modulators in sodium-free buffer, confirmation, cell-based, HEK293 KCC2, thallium flux, secondary assay | hit rate 15% among 3,700 | normalised thallium flux (F/F0 slope) at 10 µM | shares compounds with Cl transport mod | FluoZin2 fluorescence; stronger effect = higher value;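 active means thallium flux slope above the same plate's solvent-only control mean plus 3 SD; inconclusive means the two replicate wells disagree; inactive means no significant difference from solvent-only control wells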
KCC2 bumet counter: thallium flux persisting under bumetanide in KCC2 cells, confirmation, counter-screen for KCC2 modulator project, cell-based, HEK293 KCC2, FluoZin2, secondary assay 3; shares compounds with Cl transport mod; HEK293-KCC2 + bumetanide/ouabain; stronger effect = higher value; normalized thallium flux at 10 µM; hit rate 49% among 3,700;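 active means thallium entry rate above the same plate's blocked-transporter control wells by more than 3 SD; inconclusive means the two repeat wells disagree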;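 further: raw slope of fluorescence over initial fluorescence between 10 and 20 s after thallium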
KCC2 sec2: KCC2 modulators without ouabain present, confirmation, cell-based, HEK293 KCC2, thallium flux, FluoZin2, secondary assay 2 | shares compounds with Cl transport mod | thallium flux FluoZin2 fluorescence; actives lie on both sides; F/F0 rise rate, 10–20 s post-thallium | normalized thallium flux at 10 µM | hit rate 23% among 3,700 | AID 1715, 2009;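 active means thallium flux slope more than 3 SD above or below the plate's solvent-only control mean, mostly below; inconclusive means the two repeat wells disagreed; inactive means no significant shift from solvent-only controls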;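 further: raw slope with 0.1% DMSO as baseline and bumetanide as block control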
HEK293 Tl flux: thallium flux modulation in parental HEK cells, confirmation, counter-screen for KCC2 modulator project, cell-based, counterscreen 1. shares compounds with Cl transport mod. HEK293 parental cells, thallium flux FluoZin2, ouabain; baseline-ratio fluorescence slope, 10–20 s after thallium. thallium flux rate (normalised fluorescence) at 10 µM. hit rate 46% among 3,700;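 active means thallium flux rate significantly above the same plate's solvent-only control wells, beyond their mean plus 3 SD; inconclusive means the two replicate wells gave conflicting results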
KCC2 ouabain: KCC2 inhibitors and activators, ouabain retest, confirmation, HEK-KCC2 cells; shares compounds with Cl transport mod; HEK293-KCC2, thallium flux FluoZin2 fluorescence; bidirectional: low = inhibitor, high = activator; AID 1717, 2009; raw Tl+ flux slope (below DMSO = inhibition, above = activation) at 10 µM; hit rate 48% among 3,700;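 active means thallium flux slope beyond 3 SD from same-plate DMSO control mean in most replicates, usually higher, sometimes lower; inconclusive means repeat tests gave conflicting results; inactive means no significant difference from controls in most replicates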;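 further: slope of initial-normalized fluorescence between seconds 10 and 20 after thallium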
HEK293 Tl flux2: native HEK Tl+ uptake effects, second counter-screen – HEK cells, counterscreen 2, counter-screen for KCC2 modulator project, confirmation | shares compounds with Cl transport mod | HEK293 parental, thallium flux FluoZin-2 fluorescence slope | thallium flux slope at 10 µM | hit rate 33% among 3,700 | AID 1718, 2009;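 active means thallium flux slope above the same plate's solvent-control mean plus 3 SD in both duplicate wells; inconclusive means duplicate wells that disagreed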;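 further: run without ouabain in cells lacking the KCC2 cotransporter; slope of fluorescence scaled to its starting value between 10 and 20 s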
* = called active by the depositor; i = inactive; ? = inconclusive; nt = no result shown. Compounds with a hit are over-represented: about 4.2% of the library has one in this group of screens.

SMILES | Autophagy mod | Cl transport mod | WT yeast gro inh | SKKanGAS inh | Rad51 HR inh | Insulin prom up | KCC2 sec1 | KCC2 bumet counter | KCC2 sec2 | HEK293 Tl flux | KCC2 ouabain | HEK293 Tl flux2
CCOC(=O)N1CCN(C(=O)CCCn2c(=S)[nH]c3ccc(Br)cc3c2=O)CC1 | i | 8.69* | 15.4 | 3.4 | -2.9 | -1.19 | 0.00778 | 0.00892* | 0.0269 | 0.00974* | 0.0202 | 0.0106
CC(=O)c1sc(-c2ccccc2)cc1NS(=O)(=O)c1ccccc1 | nt | 1.57 | nt | -0.4 | -12.2 | -0.84 | nt | nt | nt | nt | nt | nt
COc1ccc([N+](=O)[O-])cc1NCc1ccccc1 | i | -3.8* | 30.0 | 9.4 | 9.5 | -0.17 | 0.0066 | 0.00407 | 0.0286 | 0.00532* | 0.0143* | 0.00961
CC1CC(C)(C)Nc2ccc(OC(=O)c3ccco3)cc21 (centres undefined) | i | 0.834 | 14.4 | 1.8 | -4.5 | 0.4 | nt | nt | nt | nt | nt | nt
Fc1ccc(NC(=S)N/N=C/c2ccc(F)c(F)c2)cc1 | i | 26.6* | 14.9 | 0.9 | -10.7 | -0.72 | 0.0162* | 0.063* | 0.0311 | 0.0223* | 0.0439* | 0.013*
Cc1ccc(Nc2nc(-c3ccc(C)cc3)c(CC(=O)O)s2)cc1 | i | -3.19* | 25.4 | 10.3 | 3.9 | -0.58 | 0.0084 | 0.00909* | 0.0294 | 0.00726 | 0.018 | 0.0103
O=C(c1ccc(N2CCOCC2)cc1[N+](=O)[O-])N1CCOCC1 | i | -0.00985 | -2.6 | -3.2 | -47.1 | 0.73 | nt | nt | nt | nt | nt | nt
O=C(Cn1cnc2c(nnn2Cc2ccc(F)cc2)c1=O)NCc1ccco1 | i | -4.53* | -4.7 | -23.5 | 6.8 | nt | 0.00686 | 0.00483 | 0.0236* | 0.00745 | 0.0166* | 0.0105
CCOc1cc(Br)ccc1S(=O)(=O)NCc1ccccc1 | i | nt | -0.6 | -3.0 | nt | -0.23 | 0.00698 | 0.00514 | 0.0237* | 0.00742 | 0.0163* | 0.0101
O=C(Cn1c(=S)[nH]c2ccccc2c1=O)NCCc1ccccc1 | i | 0.747 | -18.2 | 3.0 | 1.3 | 0.54 | nt | nt | nt | nt | nt | nt
CC12CC(NC(=O)N1c1cccc(C(=O)N3CCN(c4ccccc4)CC3)c1)c1ccccc1O2 (centres undefined) | i | -0.856 | 2.2 | 3.0 | -1.3 | 0.39 | nt | nt | nt | nt | nt | nt
CCC(C)(C)C1CCC(=NNC(=S)Nc2cccnc2)CC1 (centres undefined) | i | 24.1* | -4.8 | 11.5 | 1.1 | -0.29 | 0.0105 | 0.0389* | 0.0343 | 0.0219* | 0.0423* | 0.0126*
COc1cccc(-c2nnc(NC(C)=O)o2)c1 | nt | -0.0108 | 8.1 | 3.8 | -3.0 | 1.1 | nt | nt | nt | nt | nt | nt
